Here are results for one molecule from ChEMBL document CHEMBL4152379, “Discovery of Pyrrolidine Sulfonamides as Selective and Orally Bioavailable Antagonists of Transient Receptor Potential Vanilloid-4 (TRPV4)” (J Med Chem, 2018).

Converted amounts (≈) assume the structure as drawn.

A short description of data set [1]: Aqueous solubility of the compound. The class given is physicochemical. The note with it: buffer.
A short description of data set [2]: Clearance in iv dosed Sprague-Dawley rat. The note with it: in vivo. The data set is classed as ADME, organism-based. The essentials: (§1)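 Male Sprague-Dawley rats with femoral vein, femoral artery and gastric catheters; noncrossover design, 2 rats per route; cassette dosing of up to five compounds. i.v. target 1 mg/kg in 5% DMSO/20% Cavitron (pH 4), infused over 30 min. Oral gastric bolus target 2 mg/kg in 5% DMSO/6% Cavitron (pH 4). Plasma sampled to 24 h and measured by HPLC−MS/MS. Noncompartmental analysis; F from dose-normalized AUC(0−∞) relative to mean i.v. AUC.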

Data set [3] is described as follows: Oral bioavailability in Sprague-Dawley rat. The class given is ADME, organism-based. The note with it: in vivo. The essentials:
as §1

Data set [4] can be described thus: Fraction unbound in Sprague-Dawley rat plasma. The class given is ADME, cell-free.
For data set [5], the target named is Transient receptor potential cation channel subfamily A member 1 (Homo sapiens, UniProt O75762). Description: Inhibition of TRPA1 (unknown origin).
For data set [6], the target named is Transient receptor potential cation channel subfamily V member 1 (Homo sapiens, UniProt Q8NER1). As to the kind of experiment: Inhibition of TRPV1 (unknown origin).
Data set [7] deals with T1, Short transient receptor potential channel 3 (Homo sapiens, UniProt Q13507).
T1 sequence (Q13507 whole entry): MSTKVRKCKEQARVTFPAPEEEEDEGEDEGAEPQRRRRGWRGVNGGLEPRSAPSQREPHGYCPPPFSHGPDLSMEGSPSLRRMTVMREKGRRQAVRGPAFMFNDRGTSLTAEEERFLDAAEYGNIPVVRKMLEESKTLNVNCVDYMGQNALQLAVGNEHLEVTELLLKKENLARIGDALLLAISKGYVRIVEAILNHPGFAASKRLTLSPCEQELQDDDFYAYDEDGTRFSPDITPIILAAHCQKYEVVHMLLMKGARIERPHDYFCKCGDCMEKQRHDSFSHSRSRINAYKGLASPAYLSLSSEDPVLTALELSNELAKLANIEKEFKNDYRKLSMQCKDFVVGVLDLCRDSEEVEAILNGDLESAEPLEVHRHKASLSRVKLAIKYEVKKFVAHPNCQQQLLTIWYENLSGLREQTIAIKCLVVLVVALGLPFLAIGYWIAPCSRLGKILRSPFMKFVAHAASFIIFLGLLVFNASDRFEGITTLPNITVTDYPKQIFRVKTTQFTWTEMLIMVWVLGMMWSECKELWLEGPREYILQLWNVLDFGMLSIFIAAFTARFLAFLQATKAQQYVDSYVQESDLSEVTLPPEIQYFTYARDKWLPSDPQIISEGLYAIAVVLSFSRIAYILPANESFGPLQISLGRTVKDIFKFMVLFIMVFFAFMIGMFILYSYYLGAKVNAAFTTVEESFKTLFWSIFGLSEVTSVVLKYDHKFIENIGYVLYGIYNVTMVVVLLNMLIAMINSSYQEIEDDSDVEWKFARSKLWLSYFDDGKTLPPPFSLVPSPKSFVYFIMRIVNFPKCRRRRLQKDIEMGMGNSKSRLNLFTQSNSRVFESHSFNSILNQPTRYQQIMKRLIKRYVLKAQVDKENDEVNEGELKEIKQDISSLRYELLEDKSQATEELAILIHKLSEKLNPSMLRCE
As to the kind of experiment: Inhibition of TRPC3 (unknown origin).

The target of data set [8] is T2, Short transient receptor potential channel 6 (Homo sapiens, UniProt Q9Y210).
T2 sequence (Q9Y210 whole entry): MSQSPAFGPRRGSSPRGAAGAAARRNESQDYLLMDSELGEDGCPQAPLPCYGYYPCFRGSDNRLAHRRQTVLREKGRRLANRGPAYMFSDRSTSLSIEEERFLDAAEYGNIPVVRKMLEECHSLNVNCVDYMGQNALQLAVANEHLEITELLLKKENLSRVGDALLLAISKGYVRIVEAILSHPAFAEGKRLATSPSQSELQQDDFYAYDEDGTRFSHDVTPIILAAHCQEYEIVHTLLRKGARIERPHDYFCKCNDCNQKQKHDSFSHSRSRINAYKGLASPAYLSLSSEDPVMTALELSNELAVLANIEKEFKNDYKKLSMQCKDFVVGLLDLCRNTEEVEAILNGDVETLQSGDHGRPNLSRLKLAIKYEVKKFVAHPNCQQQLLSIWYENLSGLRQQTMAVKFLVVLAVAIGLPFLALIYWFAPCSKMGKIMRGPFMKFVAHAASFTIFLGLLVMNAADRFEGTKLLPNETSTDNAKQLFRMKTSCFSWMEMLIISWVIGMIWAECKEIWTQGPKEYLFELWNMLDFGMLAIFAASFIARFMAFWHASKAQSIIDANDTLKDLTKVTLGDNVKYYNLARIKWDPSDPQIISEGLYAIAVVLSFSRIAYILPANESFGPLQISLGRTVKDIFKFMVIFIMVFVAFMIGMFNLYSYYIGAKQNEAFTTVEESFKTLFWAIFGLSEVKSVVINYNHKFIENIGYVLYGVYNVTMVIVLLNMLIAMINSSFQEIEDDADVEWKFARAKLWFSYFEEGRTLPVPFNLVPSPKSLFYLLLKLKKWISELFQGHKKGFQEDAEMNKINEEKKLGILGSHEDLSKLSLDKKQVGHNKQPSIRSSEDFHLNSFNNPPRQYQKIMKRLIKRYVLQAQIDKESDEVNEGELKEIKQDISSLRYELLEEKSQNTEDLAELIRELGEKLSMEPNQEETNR
As to the kind of experiment: Inhibition of TRPC6 (unknown origin).

Data set [9] can be described thus: Lipophilicity, log D of the compound by chromatography. The data set is classed as physicochemical.

Sequence of Transient receptor potential cation channel subfamily V member 1 (Q8NER1 whole entry): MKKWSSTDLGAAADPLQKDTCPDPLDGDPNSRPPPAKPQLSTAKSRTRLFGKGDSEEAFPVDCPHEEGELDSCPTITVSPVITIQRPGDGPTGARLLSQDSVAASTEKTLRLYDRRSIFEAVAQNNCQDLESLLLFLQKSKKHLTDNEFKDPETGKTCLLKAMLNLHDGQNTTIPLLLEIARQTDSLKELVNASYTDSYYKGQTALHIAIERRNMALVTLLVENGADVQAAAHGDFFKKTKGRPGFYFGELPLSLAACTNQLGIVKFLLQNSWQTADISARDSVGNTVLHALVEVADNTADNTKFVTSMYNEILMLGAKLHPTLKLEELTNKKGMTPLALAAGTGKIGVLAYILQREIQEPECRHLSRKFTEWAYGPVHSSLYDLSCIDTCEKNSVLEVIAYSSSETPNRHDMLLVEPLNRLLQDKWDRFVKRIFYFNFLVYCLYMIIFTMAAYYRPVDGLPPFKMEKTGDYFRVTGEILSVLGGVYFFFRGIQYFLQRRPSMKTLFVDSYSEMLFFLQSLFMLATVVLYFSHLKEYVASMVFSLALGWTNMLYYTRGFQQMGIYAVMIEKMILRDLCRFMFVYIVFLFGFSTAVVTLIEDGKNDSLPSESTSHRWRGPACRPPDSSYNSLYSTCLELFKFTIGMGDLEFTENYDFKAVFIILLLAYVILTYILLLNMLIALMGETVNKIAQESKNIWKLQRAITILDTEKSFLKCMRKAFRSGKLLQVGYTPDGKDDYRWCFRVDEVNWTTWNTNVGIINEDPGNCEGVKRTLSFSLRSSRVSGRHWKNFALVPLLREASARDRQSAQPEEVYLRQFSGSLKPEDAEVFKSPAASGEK
Sequence of Transient receptor potential cation channel subfamily A member 1 (O75762 whole entry): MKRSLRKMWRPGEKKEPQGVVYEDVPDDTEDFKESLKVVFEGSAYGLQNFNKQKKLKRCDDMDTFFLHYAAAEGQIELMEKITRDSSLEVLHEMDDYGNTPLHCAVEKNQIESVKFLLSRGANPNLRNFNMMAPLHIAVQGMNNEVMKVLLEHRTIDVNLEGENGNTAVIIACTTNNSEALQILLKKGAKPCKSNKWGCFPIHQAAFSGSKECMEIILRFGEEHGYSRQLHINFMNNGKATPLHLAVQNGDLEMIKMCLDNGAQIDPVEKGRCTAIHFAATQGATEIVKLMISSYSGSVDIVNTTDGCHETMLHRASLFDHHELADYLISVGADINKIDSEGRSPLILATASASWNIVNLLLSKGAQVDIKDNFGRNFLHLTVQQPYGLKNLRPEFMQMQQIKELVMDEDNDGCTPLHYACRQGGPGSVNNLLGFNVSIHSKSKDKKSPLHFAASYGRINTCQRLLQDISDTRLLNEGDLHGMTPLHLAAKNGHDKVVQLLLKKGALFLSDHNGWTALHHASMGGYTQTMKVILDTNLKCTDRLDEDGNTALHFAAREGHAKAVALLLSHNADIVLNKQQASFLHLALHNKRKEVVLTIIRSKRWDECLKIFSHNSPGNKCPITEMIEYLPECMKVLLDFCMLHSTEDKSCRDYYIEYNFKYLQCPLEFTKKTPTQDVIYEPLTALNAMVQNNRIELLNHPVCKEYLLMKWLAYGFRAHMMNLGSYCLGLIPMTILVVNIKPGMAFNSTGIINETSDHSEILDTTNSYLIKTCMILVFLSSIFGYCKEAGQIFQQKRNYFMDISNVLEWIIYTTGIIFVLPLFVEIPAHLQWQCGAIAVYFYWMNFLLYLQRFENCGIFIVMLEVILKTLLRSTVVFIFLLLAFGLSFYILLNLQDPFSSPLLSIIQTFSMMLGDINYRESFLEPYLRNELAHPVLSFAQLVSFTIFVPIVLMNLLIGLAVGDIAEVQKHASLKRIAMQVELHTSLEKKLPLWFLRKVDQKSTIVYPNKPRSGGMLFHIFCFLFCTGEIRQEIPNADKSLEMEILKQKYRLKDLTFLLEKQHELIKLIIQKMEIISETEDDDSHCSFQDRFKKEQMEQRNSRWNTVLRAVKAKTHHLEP

As to `N#Cc1ccc(O[C@H]2CN(S(=O)(=O)c3ccc(Cl)cc3Cl)C[C@@]2(O)CO)cc1F`, in data set [1], the concentration in solution (solubility) came to 360 µM (≈ 166 µg/mL). In addition, in data set [2], the clearance (in general, the rate of elimination divided by the concentration) was 3.48 L/h/kg. Besides, the bioavailability (in general, dose-corrected exposure relative to a reference, in per cent) in data set [3] came to 35%. In data set [4], the fraction unbound (in general, free concentration divided by total concentration) was 0.059. Also, the IC50 in [5], in data set [6], in data set [7] and in data set [8] was > 10 µM in each case. In data set [9], the chromatographic logD (commonly a lipophilicity value derived from retention on a column) turned out to be 4.6.
